# Assay outcomes: PubChem BioAssay, several laboratories
# ASAP1 GAP inh: inhibitors of human ASAP1 ArfGAP activity | inhibition, % at 16.5 µM | 360,000 compounds, 0.19% hits | ASAP1-stimulated ARF1 GTP hydrolysis, GDP FP detection | Q9ULH1; in the data active means inhibition above about 25%;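 further: 0% = vehicle with enzyme and substrate and 100% = no enzyme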
# Target sequence (Q9ULH1 325-724 limits assumed): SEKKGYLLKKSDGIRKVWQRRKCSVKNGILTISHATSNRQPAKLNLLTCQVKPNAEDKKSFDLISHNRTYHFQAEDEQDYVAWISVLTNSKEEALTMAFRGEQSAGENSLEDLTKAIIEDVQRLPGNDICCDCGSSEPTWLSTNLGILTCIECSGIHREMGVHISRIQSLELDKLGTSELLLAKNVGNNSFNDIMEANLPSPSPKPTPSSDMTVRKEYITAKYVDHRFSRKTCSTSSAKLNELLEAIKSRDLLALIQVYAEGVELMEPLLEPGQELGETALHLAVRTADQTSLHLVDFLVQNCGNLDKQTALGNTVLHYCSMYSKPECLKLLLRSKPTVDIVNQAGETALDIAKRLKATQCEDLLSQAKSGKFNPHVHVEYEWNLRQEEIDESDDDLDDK
# ARFGAP1 inhibitor: inhibits rat ARF GTPase activating protein 1. Q62848. 360,000 compounds, 0.26% hits. inhibition, % at 16.5 µM. AID 651572. Arfgap1-stimulated ARF1 GTP hydrolysis, GDP FP detection;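 active means inhibition above a per-plate limit, mean inhibition of low control wells plus 3 SD, cut at about 25% in these data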;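 further: 0% = DMSO wells with enzyme and 100% = wells lacking Arfgap1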
# Target sequence (Q62848 1-136 limits assumed): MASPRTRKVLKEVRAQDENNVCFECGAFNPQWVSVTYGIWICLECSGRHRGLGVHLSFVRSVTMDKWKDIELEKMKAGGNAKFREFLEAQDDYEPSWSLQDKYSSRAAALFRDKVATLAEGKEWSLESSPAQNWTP
#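 Material: truncated rat Arfgap1 GAP domain; Incubation: compound-enzyme preincubation 20 min, reaction 120 min, detection 60 min, 25 °C; Read-out: percent inhibition of Arfgap1-stimulated GTP hydrolysis; Technique: FP, GDP Alexa 633 tracer displaced from anti-GDP antibody, 620/688 nm; Controls: No-Arfgap1 wells (100%) versus DMSO full-reaction wells (0%); Replication: single well per compound.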
# esBAF inh: SWI/SNF esBAF complex inhibition; mouse ES cells, Bmi1-luciferase knock-in reporter, 24 h; 100% = twice the neutral-well signal; reporter increase, % at 12.5 µM; 350,000 compounds, 2% hits; AID 602393; in the data active means activation above about 40%; inconclusive means no clear call, values can overlap the other calls;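 further: 0% = median of the plate's neutral control wells and 100% = double that signal; a rise in the Bmi1 reporter signal indicates esBAF inhibition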
# SMARCA2 activ: activators of SMARCA2 function; MG213 cells, MMTV-luciferase reporter, dexamethasone, overnight; activation, % at 9.1 µM; 370,000 compounds, 1% hits; AID 652017; in the data active means activation above about 7.8%;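 further: 0% = vehicle wells and 100% = reference activator wells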
# The depositor's hits bear a star; ? = inconclusive; · = not tested or not shown. Most compounds without a hit are left out; they make up all but 2.6% or so of the library.
SMILES,ASAP1 GAP inh,ARFGAP1 inhibitor,esBAF inh,SMARCA2 activ
Cc1c(/C=N\NC(=O)c2ccc(F)cc2)cnn1C,-5.5,8.1,·,0.9
C/C(NC(=O)c1cccs1)=C1\C(=O)C[C@@H]2[C@H]1C2(C)C,-12.2,6.5,43.6*,5.7
CSCCC(=O)Nc1ccc(C(C)=O)cc1,6.1,-11.3,53.3*,4.4
C[C@@H]1CCCCO[C@H](CN(C)Cc2ccc(C(=O)O)cc2)[C@H](C)CN([C@H](C)CO)C(=O)c2cc(NS(=O)(=O)c3ccc(F)cc3)ccc2O1,·,·,-0.9,·
CC(=O)c1cnc2cc(-c3cccc(Br)c3)nn2c1C,10.3,4.0,50.2*,2.4
CSc1n[nH]c(-c2ccc(C(F)(F)F)cc2)n1,-6.0,16.8,41.4*,0.2
COc1cccc(OCc2cc(C(=O)N3CCN(c4ccccc4OC)CC3)no2)c1,-0.3,3.2,77.5*,3.7
O=C(O)c1cc(NN=Nc2cccc(S(=O)(=O)O)c2)cc([N+](=O)[O-])c1,-5.0,3.4,0.7,-1.3
NC(=O)c1ccccc1OCC(=O)Nc1ccc(Cl)c(Cl)c1,1.8,-10.4,·,3.3
COc1cc2c(cc1OC)-c1cc(Nc3ccc(F)cc3)nc(=O)n1CC2,1.2,-5.2,·,1.3
Cc1ccc(O)c(CN(C)Cc2cc(C)ccc2O)c1,-8.5,4.0,50.6*,3.9
O=C(NCc1ccccc1C(F)(F)F)c1cccc2c1C(=O)c1ccc(N3CCOCC3)cc1S2(=O)=O,15.8,22.5,8.6,-0.7
COc1ccc(C2=C(CN(C)C)C(c3ccccc3)c3ccccc3O2)cc1 (configuration not stated),-8.9,6.0,70.5*,-0.6
c1ccc(-c2ccc(OCCOCCn3cncn3)cc2)cc1,13.6,6.2,61.9*,3.4
COc1cc(C(=O)O/N=C(\N)c2cccc([N+](=O)[O-])c2)cc(OC)c1OC,-4.3,0.9,-1.6,-4.5
O=C(Nc1ccccc1)Nc1ccc2nnsc2c1,8.4,-5.2,73.1*,1.7
NC(=O)C1=C[C@H](C2CCCCC2)C[C@H](OCc2ccc(CO)cc2)O1,-10.9,-4.2,72.6*,3.5
O=C(COc1ccccc1O)Nc1ccccc1Cl,10.9,-2.1,51.7*,2.3
CN1/C(=C\C(=O)c2cccc([N+](=O)[O-])c2)Sc2ccccc21,0.9,-4.9,74.7*,6.2
O=[N+]([O-])c1ccc(O)c(C=Nc2ccc3c(c2)OCO3)c1,0.3,0.9,41.4*,5.6
COc1cccc(C#Cc2cnc3c(c2)C(=O)N([C@H](C)CO)C[C@@H](C)[C@H](CN(C)C(=O)C2CC2)O3)c1,·,·,6.2,·
O=C(C[C@@H]1CC[C@H](NC(=O)NC2CCCCC2)[C@H](CO)O1)NCc1ccccc1,·,·,1.8,·
Cc1ccc(N2CCN(C(=O)c3cc(COc4c(C)cccc4C)on3)CC2)c(C)c1,0.3,1.6,-0.2,-1.0
Cc1cc(C)c2nc(/N=C(\N)NC(=O)c3ccccc3)nc(C)c2c1,6.8,-1.3,-0.2,4.9
COc1ccc(/C(N)=N/OC(=O)c2ccc(Br)o2)cc1,-14.9,-11.1,57.7*,5.8
SMILES,ASAP1 GAP inh,ARFGAP1 inhibitor,esBAF inh,SMARCA2 activ
c1cncc(-c2nc3c(ccc4ccccc43)[nH]2)c1,2.3,4.7,52.2*,5.7
Cc1ccc(C(=O)Nc2ccc3c(c2)OCO3)cc1S(=O)(=O)N1CCOCC1,-4.0,-3.7,·,1.2
O=C(O)c1ccc2c(c1)C(=O)N(CCC1=CCCCC1)C2=O,4.2,11.4,8.2,0.8
COc1ccc(/C=C/C(=O)Nc2cc(S(=O)(=O)N3CCCCC3)ccc2N2CCCCC2)cc1OC,1.1,-8.6,·,-0.7
Brc1ccc(N=NNc2ccccc2)cc1,6.5,7.9,53.5*,5.8
Cc1ccc2c(C)c(C(=O)N(C)C(C)c3ccncn3)oc2c1C (configuration not stated),-9.9,-4.4,51.2*,-1.4
O=C(OC1CCc2ccccc2C1=O)c1ccccc1O (configuration not stated),-8.4,-7.8,46.2*,7.1
CCCCOC(=O)c1ccc(NC(C)=O)cc1,4.1,-2.7,20.2,2.6
O=C(O)C1CC(c2ccccc2)=Nc2ccccc2S1 (configuration not stated),6.1,4.0,51.5*,3.4
CCn1c(C)nc2cc(C(=O)N/N=C/c3ccc(O)cc3)ccc21,11.4,7.9,·,-1.9
C[C@H]1CN([C@@H](C)CO)C(=O)c2cccc(NC(=O)C3CC3)c2O[C@@H]1CN(C)S(=O)(=O)c1cccs1,·,·,-1.4,·
O=C(Nc1ccccc1C(F)(F)F)c1cc2ccccc2o1,5.9,-1.4,51.5*,2.4
C[C@@H]1CN([C@@H](C)CO)C(=O)c2cc(C#CC(C)(C)O)cnc2O[C@H]1CN(C)C(=O)c1ccccc1F,·,·,8.0,·
Cc1ccc(NC(=O)NCC2CC2(Cl)Cl)cc1 (configuration not stated),4.9,5.0,49.9*,3.9
Cc1c(C(=O)Nc2nc3ccccc3[nH]2)oc2ccccc12,-1.8,3.7,·,4.2
CCC(C)NC(=O)c1ccc2c(Cl)c3c(nc2c1)CCC3 (configuration not stated),7.0,9.3,53.3*,3.7
C[C@H](CO)N1C[C@H](C)[C@H](CN(C)S(=O)(=O)c2cn(C)cn2)Oc2ccc(NC(=O)CCC(F)(F)F)cc2C1=O,·,·,1.3,·
Cc1noc(C)c1S(=O)(=O)Nc1cccc2c1O[C@@H](CN(C)Cc1ccc(Cl)c(Cl)c1)[C@@H](C)CN([C@H](C)CO)C2=O,·,·,-8.1,·
CC1(C)CC(=O)C=C(c2ccc3[nH]ccc3c2)C1,-9.2,-12.6,28.8,1.4
CCOC(=O)c1cnc2cc(-c3ccc(C)cc3)nn2c1C,0.6,-7.9,71.3*,-2.4
CCCCNS(=O)(=O)c1ccc2nc(SCC(=O)Nc3sccc3C#N)[nH]c2c1,26.6*,23.3,·,-6.4
COc1ccc(CCn2c(-c3ccc(Cl)cc3)n[nH]c2=S)cc1OC,1.3,-7.8,·,-0.4
CC1(C)Cc2c(sc3nc(-c4cc5ccccc5o4)n(N)c(=O)c23)CO1,9.3,-6.9,48.3*,4.8
O=C(Cc1ccccn1)N[C@H]1C=C[C@@H](CC(=O)N2CCCCC2)O[C@H]1CO,·,·,-1.7,·
COCCNC(=O)C[C@H]1CC[C@@H](NC(=O)NC2CCCC2)[C@@H](CO)O1,·,·,-5.0,·
SMILES,ASAP1 GAP inh,ARFGAP1 inhibitor,esBAF inh,SMARCA2 activ
COCCNC(=S)Nc1ccc2nsnc2c1,20.9,17.8,·,-0.4
COc1ccc(OCc2cc(C(=O)NCC(C)Oc3cccnc3)no2)c(Cl)c1 (configuration not stated),-17.8,-3.1,70.1*,0.3
Cc1ccc(-c2csc(NC(=O)CSc3nc(C)cs3)n2)cc1,10.2,-8.2,45.1*,-3.7
O=C(c1cccc(C(=O)N2CCN(Cc3ccccc3)CC2)c1)N1CCN(Cc2ccccc2)CC1,3.7,6.8,-6.4,-2.0
CC(C)C(=O)Nc1ccc2c(c1)C(=O)N(C)[C@H]1CC[C@@H](CC(=O)NCC3CC3)O[C@H]1CO2,·,·,-0.2,·
CCN(CC)c1ccc(C(=C2C=CC(=[N+](CC)CC)C=C2)c2ccccc2)cc1,-0.2,15.8,·,-12.6
COc1ccc(OCc2cc(C(=O)NCC3CCCCO3)no2)c(Cl)c1 (configuration not stated),3.2,9.1,36.7,0.5
